Laboratory results reported in ChEMBL document CHEMBL1156920, “Structural analogues of schweinfurthin F: probing the steric, electronic, and hydrophobic properties of the D-ring substructure” (Bioorg Med Chem, 2010).

Experiments:
[1] = Growth inhibition of human […] cells; format: functional
TK-10 = assay: Growth inhibition of human TK10 cells; format: functional
SF-539 = assay: Growth inhibition of human SF539 cells; format: functional
Malme-3M = assay: Growth inhibition of human MALME-3M cells; format: functional
DU-145 = assay: Growth inhibition of human DU145 cells; format: functional
SF-295 [2] = assay: Cytotoxicity against human SF295 cells after 44 hrs by MTT assay; format: functional, cell-based; conditions: SF-295, 44 h
In short: (§1)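 SF-295 cells cultured in RPMI 1640 and A549 cells in F-12, each with 10% FBS, penicillin–streptomycin, amphotericin B and L-glutamine, at 37 °C in 5% CO2. Cells were grown to 60% confluency, then treated for 44 h. Medium was replaced with medium containing 0.06 mg/mL MTT (phenol red-free RPMI for SF-295) for 4 h. Acid/Triton/isopropanol stop solution was added, plates incubated overnight at 37 °C, OD read at 540 and 650 nm, and EC50 calculated.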

UO-31 = assay: Growth inhibition of human UO31 cells; format: functional
SK-MEL-5 = assay: Growth inhibition of human SK-MEL-5 cells; format: functional
A549 [3] = assay: Cytotoxicity against human A549 cells after 44 hrs by MTT assay; format: functional, cell-based; conditions: A549, 44 h; in short: as §1
RXF 393 = assay: Growth inhibition of human RXF393 cells; format: functional
EKVX = assay: Growth inhibition of human EKVX cells; format: functional
BT-549 = assay: Growth inhibition of human BT549 cells; format: functional
COLO 205 = assay: Growth inhibition of human COLO205 cells; format: functional
NCI-H226 = assay: Growth inhibition of human NCI-H226 cells; format: functional
MDA-MB-435 = assay: Growth inhibition of human MDA-MB-435 cells; format: functional
NCI-H460 = assay: Growth inhibition of human NCI-H460 cells; format: functional
U-251 = assay: Growth inhibition of human U251 cells; format: functional
NCI/ADR-RES = assay: Growth inhibition of human NCI/ADR-RES cells; format: functional
PC-3 = assay: Growth inhibition of human PC3 cells; format: functional
MDA-MB-468 = assay: Growth inhibition of human MDA-MB-468 cells; format: functional
SNB-19 = assay: Growth inhibition of human SNB19 cells; format: functional
HCC 2998 = assay: Growth inhibition of human HCC2998 cells; format: functional
SNB-75 = assay: Growth inhibition of human SNB75 cells; format: functional
OVCAR-5 = assay: Growth inhibition of human OVCAR5 cells; format: functional
IGROV-1 = assay: Growth inhibition of human IGROV1 cells; format: functional
SF-295 [4] = assay: Growth inhibition of human SF295 cells; format: functional
MCF7 = assay: Growth inhibition of human MCF7 cells; format: functional
SK-OV-3 = assay: Growth inhibition of human SKOV3 cells; format: functional
K562 = assay: Growth inhibition of human K562 cells; format: functional
ACHN = assay: Growth inhibition of human ACHN cells; format: functional
A549 [5] = assay: Growth inhibition of human A549 cells; format: functional
[6] = Cytotoxicity against human NCI60 cells; format: functional
SK-MEL-2 = assay: Growth inhibition of human SK-MEL-2 cells; format: functional
OVCAR-4 = assay: Growth inhibition of human OVCAR4 cells; format: functional
CAKI-1 = assay: Growth inhibition of human Caki1 cells; format: functional
M14 = assay: Growth inhibition of human M14 cells; format: functional
OVCAR-3 = assay: Growth inhibition of human OVCAR-3 cells; format: functional
UACC-62 = assay: Growth inhibition of human UACC62 cells; format: functional
MDA-MB-231 = assay: Growth inhibition of human MDA-MB-231 cells; format: functional
HCT-15 = assay: Growth inhibition of human HCT15 cells; format: functional
NCI-H23 = assay: Growth inhibition of human NCI-H23 cells; format: functional
HOP-62 = assay: Growth inhibition of human HOP62 cells; format: functional
[7] = read-out: pLC50 (the source's name) (converted)

## COc1cc(/C=C/c2cc(O)c(CCC(C)C)c(O)c2)cc2c1O[C@]1(C)CC[C@@H](O)C(C)(C)[C@H]1C2
[1]
  GI50: 17.4 nM
  LC50: > 100 µM
TK-10
  GI50: 6.31 µM
  LC50: 74.1 µM
TK-10; read-out: pTGI (converted)
  TGI: 25.1 µM
SF-539
  GI50: 28.8 nM
  LC50: 2690 nM
SF-539; read-out: pTGI (converted)
  TGI: 295 nM
Malme-3M
  GI50: 1410 nM
  LC50: 63.1 µM
Malme-3M; read-out: pTGI (converted)
  TGI: 12.3 µM
DU-145
  GI50: 240 nM
  LC50: 37.2 µM
DU-145; read-out: pTGI (converted)
  TGI: 14.1 µM
SF-295 [2]
  EC50: 400 nM
UO-31
  GI50: 46.8 nM
UO-31; [7]
  CC50: 74.1 µM
UO-31; read-out: pTGI (converted)
  TGI: 2400 nM
SK-MEL-5
  GI50: 83.2 nM
  LC50: 4.47 µM
SK-MEL-5; read-out: pTGI (converted)
  TGI: 1510 nM
A549 [3]
  EC50: 4.2 µM
RXF 393
  GI50: 10 nM
RXF 393; [7]
  CC50: 8.32 µM
RXF 393; read-out: pTGI (converted)
  TGI: 89.1 nM
EKVX
  GI50: 447 nM
  LC50: > 100 µM
EKVX; read-out: pTGI (converted)
  TGI: 17.4 µM
BT-549
  GI50: 363 nM
BT-549; [7]
  CC50: > 100 µM
BT-549; read-out: pTGI (converted)
  TGI: 28.8 µM
COLO 205
  GI50: 891 nM
  LC50: > 100 µM
COLO 205; read-out: pTGI (converted)
  TGI: 12.3 µM
NCI-H226
  GI50: 692 nM
  LC50: > 100 µM
NCI-H226; read-out: pTGI (converted)
  TGI: 3.55 µM
MDA-MB-435
  GI50: 501 nM
  LC50: > 100 µM
MDA-MB-435; read-out: pTGI (converted)
  TGI: 24 µM
NCI-H460
  GI50: 66.1 nM
  LC50: 51.3 µM
NCI-H460; read-out: pTGI (converted)
  TGI: 1780 nM
U-251
  GI50: 63.1 nM
  LC50: 37.2 µM
U-251; read-out: pTGI (converted)
  TGI: 12.9 µM
NCI/ADR-RES
  GI50: 2340 nM
NCI/ADR-RES; [7]
  CC50: > 100 µM
NCI/ADR-RES; read-out: pTGI (converted)
  TGI: 47.9 µM
PC-3
  GI50: 178 nM
PC-3; [7]
  CC50: > 100 µM
PC-3; read-out: pTGI (converted)
  TGI: 32.4 µM
MDA-MB-468
  GI50: 851 nM
  LC50: 57.5 µM
MDA-MB-468; read-out: pTGI (converted)
  TGI: 4.37 µM
SNB-19
  GI50: 372 nM
HCC 2998
  GI50: 794 nM
  LC50: 38 µM
HCC 2998; read-out: pTGI (converted)
  TGI: 10.5 µM
SNB-75
  GI50: 60.3 nM
  LC50: 39.8 µM
SNB-75; read-out: pTGI (converted)
  TGI: 11.2 µM
OVCAR-5
  GI50: 10.7 µM
  LC50 (lethal concentration, 50% cell kill): 69.2 µM
OVCAR-5; read-out: pTGI (converted)
  TGI: 26.9 µM
IGROV-1
  GI50: 513 nM
  LC50: > 100 µM
IGROV-1; read-out: pTGI (converted)
  TGI: 46.8 µM
SF-295 [4]
  GI50: 33.1 nM
  LC50: 66.1 µM
SF-295 [4]; read-out: pTGI (converted)
  TGI: 1350 nM
MCF7
  GI50: 42.7 nM
MCF7; [7]
  CC50: > 100 µM
MCF7; read-out: pTGI (converted)
  TGI: 2400 nM
SK-OV-3
  GI50: 11.5 µM
  LC50: > 100 µM
SK-OV-3; read-out: pTGI (converted)
  TGI: 97.7 µM
K562
  GI50: 1170 nM
K562; [7]
  CC50: > 100 µM
K562; read-out: pTGI (converted)
  TGI: > 100 µM
ACHN
  GI50: 309 nM
ACHN; [7]
  CC50: 43.7 µM
ACHN; read-out: pTGI (converted)
  TGI: 15.8 µM
A549 [5]
  GI50: 166 nM
  LC50 (50% lethal concentration): > 100 µM
A549 [5]; read-out: pTGI (converted)
  TGI: 17.4 µM
[6]
  GI50: 290 nM
SK-MEL-2
  GI50: 4.47 µM
SK-MEL-2; read-out: pTGI (converted)
  TGI: 33.1 µM
OVCAR-4
  GI50: 1410 nM
OVCAR-4; [7]
  CC50: > 100 µM
OVCAR-4; read-out: pTGI (converted)
  TGI: 38 µM
CAKI-1
  GI50: 70.8 nM
  LC50: > 100 µM
CAKI-1; read-out: pTGI (converted)
  TGI: 17.8 µM
M14
  GI50: 245 nM
M14; [7]
  CC50: 30.9 µM
M14; read-out: pTGI (converted)
  TGI: 240 nM
OVCAR-3
  GI50: 417 nM
  LC50 (50% lethal concentration): 56.2 µM
OVCAR-3; read-out: pTGI (converted)
  TGI: 14.1 µM
UACC-62
  GI50: 195 nM
UACC-62; [7]
  CC50: 32.4 µM
UACC-62; read-out: pTGI (converted)
  TGI: 7.08 µM
MDA-MB-231
  GI50: 1740 nM
  LC50: 39.8 µM
MDA-MB-231; read-out: pTGI (converted)
  TGI: 11 µM
HCT-15
  GI50: 182 nM
  LC50: 26.3 µM
HCT-15; read-out: pTGI (converted)
  TGI: 2880 nM
NCI-H23
  GI50: 1290 nM
  LC50: 81.3 µM
NCI-H23; read-out: pTGI (converted)
  TGI: 19.5 µM
HOP-62
  GI50: 51.3 nM
  LC50: 13.8 µM
HOP-62; read-out: pTGI (converted)
  TGI: 603 nM
